{
  "source": "ChEMBL document CHEMBL1122744",
  "about": "“2-Chloroethyl (methylsulfonyl)methanesulfonate and related (methylsulfonyl)methanesulfonates. Antineoplastic activity in vivo” (J Med Chem, 1984)",
  "key": {"[1]": {"test_system": "Mus musculus", "test": "Median survival time of the treated control groups, in which there are no 30-day survivors at dose 200 mg/kg in exp1", "format": "functional"}, "[2]": {"test_system": "Mus musculus", "test": "Median survival time of the treated control groups, in which there are no 30-day survivors at dose 50 mg/kg in exp2", "format": "functional"}, "[3]": {"test_system": "Mus musculus", "test": "Median survival time of the untreated control groups, in which there are no 30-day survivors at dose 100 mg/kg in exp1", "format": "functional"}, "[4]": {"test_system": "Mus musculus", "test": "Mortality by day 5 expressed as number of mice died to the total treated at dose 100 mg/kg in exp1; 0/6", "format": "ADME, organism-based", "parameters": "dose 100 mg/kg", "conditions": "in vivo"}, "[5]": {"test_system": "Mus musculus", "test": "Mortality by day 5 expressed as number of mice died to the total treated at dose 100 mg/kg in exp2; 0/6", "format": "ADME, organism-based", "parameters": "dose 100 mg/kg", "conditions": "in vivo"}, "[6]": {"test_system": "Mus musculus", "test": "Change in weight by day 5, obtained by subtracting treated groups of animals minus control groups of animals at dose 50 mg/kg in exp1.", "format": "functional", "in_short": "(§1)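 Mice were inoculated ip with 10^6 P388 leukemia cells on day 0, when treated and control mice weighed 19–22 g. Treatment was given ip once daily on days 1–5, within about 5 min of preparing the solution or suspension. Groups of six (occasionally five) were treated, with 30 untreated inoculated mice as controls. The day-5 weight change is the mean treated change minus the mean control change.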"}, "[7]": {"test_system": "Mus musculus", "test": "Change in weight by day 5, obtained by subtracting treated groups of animals minus control groups of animals at dose 150 mg/kg in exp2", "format": "functional", "in_short": "as §1"}, "[8]": {"test_system": "Mus musculus", "test": "Median survival time of the untreated control groups, in which there are no 30-day survivors at dose 100 mg/kg in exp2", "format": "functional"}, "[9]": {"test_system": "Mus musculus", "test": "Median survival time of the treated control groups, in which there are no 30-day survivors at dose 100 mg/kg in exp1", "format": "functional"}, "[10]": {"test_system": "Mus musculus", "test": "Mortality by day 5 expressed as number of mice died to the total treated at dose 150 mg/kg in exp2; 0/6", "format": "ADME, organism-based", "parameters": "dose 150 mg/kg", "conditions": "in vivo"}, "[11]": {"test_system": "Mus musculus", "test": "Change in weight by day 5, obtained by subtracting treated groups of animals minus control groups of animals at dose 50 mg/kg in exp2", "format": "functional", "in_short": "as §1"}, "[12]": {"test_system": "Mus musculus", "test": "Median survival time of the treated control groups, in which there are no 30-day survivors at dose 150 mg/kg in exp2", "format": "functional"}, "[13]": {"test_system": "Mus musculus", "test": "Mortality by day 5 expressed as number of mice died to the total treated at dose 200 mg/kg in exp1; 0/6", "format": "ADME, organism-based", "parameters": "dose 200 mg/kg", "conditions": "in vivo"}, "[14]": {"test_system": "Mus musculus", "test": "Median survival time of the treated control groups, in which there are no 30-day survivors at dose 50 mg/kg in exp1", "format": "functional"}, "[15]": {"test": "Ratio of median survival times for non-survivors at dose 200 mg/kg in exp1; t= toxic", "format": "ADME, organism-based", "parameters": "dose 200 mg/kg", "conditions": "in vivo", "in_short": "(§2)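 Mice were inoculated ip with 10^6 P388 leukemia cells on day 0. Groups of six (occasionally five) were dosed ip qd on days 1–5 with fresh suspensions; 30 mice served as untreated controls. Deaths were recorded daily up to day 60. T/C% compares the median survival of treated non-survivors (<60 days) with the control median. Medians used grouped data when there were no 30-day survivors, otherwise ungrouped data. t = toxic.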"}, "[16]": {"test_system": "Mus musculus", "test": "Median survival time of the untreated control groups, in which there are no 30-day survivors at dose 200 mg/kg in exp1", "format": "functional"}, "[17]": {"test_system": "Mus musculus", "test": "Change in weight by day 5, obtained by subtracting treated groups of animals minus control groups of animals at dose 100 mg/kg in exp2", "format": "functional", "in_short": "as §1"}, "[18]": {"test_system": "Mus musculus", "test": "Median survival time of the treated control groups, in which there are no 30-day survivors at dose 100 mg/kg in exp2", "format": "functional"}, "[19]": {"test_system": "Mus musculus", "test": "Mortality by day 5 expressed as number of mice died to the total treated at dose 50 mg/kg in exp1; 0/6", "format": "ADME, organism-based", "parameters": "dose 50 mg/kg", "conditions": "in vivo"}, "[20]": {"test": "Ratio of median survival times for non-survivors at dose 100 mg/kg in exp2", "format": "functional", "in_short": "as §2"}, "[21]": {"test": "Ratio of median survival times for non-survivors at dose 50 mg/kg in exp2", "format": "functional", "in_short": "as §2"}, "[22]": {"test_system": "Mus musculus", "test": "Median survival time of the untreated control groups, in which there are no 30-day survivors at dose 150 mg/kg in exp2", "format": "functional"}, "[23]": {"test_system": "Mus musculus", "test": "Median survival time of the untreated control groups, in which there are no 30-day survivors at dose 50 mg/kg in exp1", "format": "functional"}, "[24]": {"test": "Ratio of median survival times for non-survivors at dose 150 mg/kg in exp2", "format": "functional", "in_short": "as §2"}, "[25]": {"test": "Ratio of median survival times for non-survivors at dose 100 mg/kg in exp1", "format": "functional", "parameters": "unit: %", "in_short": "as §2"}, "[26]": {"test_system": "Mus musculus", "test": "Change in weight by day 5, obtained by subtracting treated groups of animals minus control groups of animals at dose 200 mg/kg in exp1.", "format": "functional", "conditions": "200 mg/kg", "in_short": "as §1"}, "[27]": {"test": "Ratio of median survival times for non-survivors at dose 50 mg/kg in exp1", "format": "functional", "parameters": "unit: %", "in_short": "as §2"}},
  "note": "“And” between values parts separate entries of the source, which are not always exact repeats. Equal values may be shown once.",
  "data": [
    {"smiles": "CCOS(=O)(=O)CS(C)(=O)=O", "values": [
      {"measurement": "Median survival time", "setting": "[1]", "value": 6.9},
      {"measurement": "Median survival time", "setting": "[2]", "value": 14},
      {"measurement": "Median survival time", "setting": "[3]", "value": 11.2},
      {"measurement": "Mortality", "setting": "[4]", "value": 0},
      {"measurement": "Mortality", "setting": "[5]", "value": 0},
      {"measurement": "Change in weight", "setting": "[6]", "value": -1.4},
      {"measurement": "Change in weight", "setting": "[7]", "value": -5.4},
      {"measurement": "Median survival time", "setting": "[8]", "value": 10.5},
      {"measurement": "Median survival time", "setting": "[9]", "value": 18},
      {"measurement": "Mortality", "setting": "[10]", "value": 0},
      {"measurement": "Change in weight", "setting": "[11]", "value": -1.8},
      {"measurement": "Median survival time", "setting": "[12]", "value": 11},
      {"measurement": "Mortality", "setting": "[13]", "value": 0},
      {"measurement": "Median survival time", "setting": "[14]", "value": 13.3},
      {"measurement": "Ratio", "setting": "[15]", "value": "Toxic"},
      {"measurement": "Median survival time", "setting": "[16]", "value": 11.2},
      {"measurement": "Change in weight", "setting": "[17]", "value": -4.3},
      {"measurement": "Median survival time", "setting": "[18]", "value": 17.9},
      {"measurement": "Mortality", "setting": "[19]", "value": 0},
      {"measurement": "Ratio", "setting": "[20]", "value": 170},
      {"measurement": "Ratio", "setting": "[21]", "value": 133},
      {"measurement": "Median survival time", "setting": "[22]", "value": 10.5},
      {"measurement": "Median survival time", "setting": "[23]", "value": 11.2},
      {"measurement": "Ratio", "setting": "[24]", "value": 104},
      {"measurement": "Ratio", "setting": "[25]", "value": 160},
      {"measurement": "Change in weight", "setting": "[26]", "value": "-5 and -3.4"},
      {"measurement": "Ratio", "setting": "[27]", "value": 118}
    ]}
  ]
}
